Reference: ChEMBL document CHEMBL1833804, “Discovery of N-(3-(1-methyl-1,2,3,6-tetrahydropyridin-4-yl)-1H-indol-6-yl) thiophene-2-carboximidamide as a selective inhibitor of human neuronal nitric oxide synthase (nNOS) for the treatment of pain” (J Med Chem, 2011)
Activity calls are given as the source filed them. The rule behind the calls is not given here.

Assays:
[1] = target: Nitric oxide sythases; iNOS & nNOS (Homo sapiens) (UniProt P29475+P35228); test: Selectivity ratio of IC50 for human recombinant iNOS to IC50 for human recombinant nNOS
Procedure, shortened: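 Recombinant human nNOS and iNOS were expressed in baculovirus-infected Sf9 cells, and the assay measured [³H]-L-arginine to [³H]-L-citrulline conversion. nNOS buffer: 40 mM HEPES pH 7.4 with CaCl₂, MgCl₂, BSA, 1 mM NADPH and 1.2 μM CaM. iNOS buffer: 100 mM HEPES pH 7.4 with 120 μM NADPH and 100 nM CaM. Compound was preincubated 15 min at RT, then reacted 45 min at 37 °C. Citrulline was separated on DOWEX and counted by scintillation, in duplicate. The ratio is IC50 iNOS/IC50 nNOS.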

Gerbillinae = test: Neuroprotective activity in gerbil cerebral ischemia model; assay type: functional
Nitric oxide synthase 3 = target: T1, Nitric oxide synthase 3 (Homo sapiens, UniProt P29474); test: Inhibition of human recombinant eNOS expressed in Sf9 cells assessed as inhibition of conversion of [3H]-L-arginine to [3H]-L-citrulline after 45 mins by liquid scintillation counting
T1 sequence (P29474 whole entry): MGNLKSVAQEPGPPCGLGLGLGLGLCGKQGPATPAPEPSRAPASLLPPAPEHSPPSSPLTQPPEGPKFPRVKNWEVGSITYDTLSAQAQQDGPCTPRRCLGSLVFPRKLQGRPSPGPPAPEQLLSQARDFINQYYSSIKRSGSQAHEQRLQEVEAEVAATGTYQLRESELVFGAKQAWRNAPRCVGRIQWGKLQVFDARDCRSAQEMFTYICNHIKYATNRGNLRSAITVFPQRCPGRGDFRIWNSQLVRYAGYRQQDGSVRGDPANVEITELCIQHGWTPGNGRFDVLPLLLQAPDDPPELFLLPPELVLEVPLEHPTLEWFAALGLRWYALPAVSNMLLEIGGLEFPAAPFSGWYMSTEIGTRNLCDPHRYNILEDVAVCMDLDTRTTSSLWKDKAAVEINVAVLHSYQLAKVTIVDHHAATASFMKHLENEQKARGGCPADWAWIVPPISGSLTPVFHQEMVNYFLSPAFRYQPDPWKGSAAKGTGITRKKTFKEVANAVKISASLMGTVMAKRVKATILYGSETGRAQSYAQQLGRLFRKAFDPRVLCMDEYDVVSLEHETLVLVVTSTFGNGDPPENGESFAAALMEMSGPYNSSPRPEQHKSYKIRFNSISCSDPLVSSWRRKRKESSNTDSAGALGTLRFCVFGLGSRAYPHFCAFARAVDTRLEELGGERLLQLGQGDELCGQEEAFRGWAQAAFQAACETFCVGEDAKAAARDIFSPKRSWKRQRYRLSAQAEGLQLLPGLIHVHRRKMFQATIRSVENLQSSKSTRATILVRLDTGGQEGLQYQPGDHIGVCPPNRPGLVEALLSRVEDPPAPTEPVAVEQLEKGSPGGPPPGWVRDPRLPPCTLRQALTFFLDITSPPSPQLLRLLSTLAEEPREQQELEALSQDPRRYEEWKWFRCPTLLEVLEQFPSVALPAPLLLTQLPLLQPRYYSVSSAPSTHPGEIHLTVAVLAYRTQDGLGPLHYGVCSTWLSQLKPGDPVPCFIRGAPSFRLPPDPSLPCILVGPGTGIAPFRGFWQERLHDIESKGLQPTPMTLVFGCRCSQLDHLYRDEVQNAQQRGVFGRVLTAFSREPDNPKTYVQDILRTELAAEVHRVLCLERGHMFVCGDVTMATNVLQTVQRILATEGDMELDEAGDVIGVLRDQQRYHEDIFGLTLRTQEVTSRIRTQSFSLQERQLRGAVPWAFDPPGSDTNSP
Procedure, shortened: (§1)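 Recombinant human eNOS or nNOS from baculovirus-infected Sf9 cells in 40 mM HEPES pH 7.4 with 2.4 mM CaCl2, 1 mM MgCl2, 1 mg/mL BSA, 1 mM EDTA, 1 mM DTT, 1 μM FMN, 1 μM FAD, 10 μM BH4, 1 mM NADPH and 1.2 μM CaM. Compound preincubated 15 min at RT, then [3H]-L-arginine conversion ran 45 min at 37 °C. Stopped with pH 5.5 HEPES/EGTA/EDTA buffer. [3H]-citrulline separated on Dowex and counted by scintillation. Duplicates.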

[2] = target: Nitric oxide synthase, inducible (Homo sapiens, UniProt P35228); test: Inhibition of human recombinant iNOS expressed in Sf9 cells assessed as inhibition of conversion of [3H]-L-arginine to [3H]-L-citrulline after 45 mins by liquid scintillation counting
Procedure, shortened: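 Recombinant human iNOS from baculovirus-infected Sf9 cells in 100 mM HEPES pH 7.4 with 1 mM CaCl2, 1 mM EDTA, 1 mM DTT, 1 μM FMN, 1 μM FAD, 10 μM BH4, 120 μM NADPH and 100 nM CaM. Compound preincubated 15 min at RT, then 45 min at 37 °C. [3H]-citrulline from [3H]-L-arginine separated on Dowex and counted by scintillation. Duplicates.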

Nitric oxide synthase 1 = Nitric oxide synthase 1 (Homo sapiens, UniProt P29475); test: Inhibition of human recombinant nNOS expressed in Sf9 cells assessed as inhibition of conversion of [3H]-L-arginine to [3H]-L-citrulline after 45 mins by liquid scintillation counting; procedure, shortened: as §1
[3] = target: T2, Nitric oxide synthase 3 (Homo sapiens) (UniProt P29474); test: Inhibition of eNOS in human arteries precontracted with U46619 assessed as inhibition of acteylcholine-induced vasorelaxation at 100 uM after 50 mins in the presence of 1 mM L-arginine
T2 sequence (whole entry): T1 sequence (P29474 whole entry)
Procedure, shortened: (§2)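 Human resistance artery rings of about 2 mm from surgical explants, wire-mounted in myograph baths of Krebs-bicarbonate PSS gassed with 95% O2/5% CO2 at 37 °C. Rings equilibrated at least 30 min with washes every 15 min, then standardised. Isometric tension recorded during ACh relaxation (10^-10 to 10^-5 M).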

[4] = target: T2, Nitric oxide synthase 3 (Homo sapiens); test: Inhibition of eNOS in human arteries precontracted with U46619 assessed as inhibition of acteylcholine-induced vasorelaxation after 50 mins; procedure, shortened: as §2
Cytochrome P450 2D6 = Cytochrome P450 2D6 (Homo sapiens, UniProt P10635); test: Inhibition of CYP2D6 using AMMC as substrate; assay type: ADME
Procedure, shortened: (§3)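 Insect-cell microsomes expressing single human CYP isozymes, incubated at 37 °C with an NADPH regenerating system (NADP+, glucose-6-phosphate, G6P dehydrogenase, MgCl2) and an isozyme-specific fluorogenic substrate. Formation of the fluorescent metabolite was measured with and without test compound across 0.0457–100 μM. An enzyme-selective inhibitor served as positive control. Duplicate determinations, IC50 reported.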

Cytochrome P450 2C9 = Cytochrome P450 2C9 (Homo sapiens, UniProt P11712); test: Inhibition of CYP2C9 using MFC as substrate; assay type: ADME; procedure, shortened: as §3
Cytochrome P450 1A2 = target: T3, Cytochrome P450 1A2 (Homo sapiens, UniProt P05177); test: Inhibition of CYP1A2 using CEC as substrate; assay type: ADME; procedure, shortened: as §3
T3 sequence (P05177 whole entry): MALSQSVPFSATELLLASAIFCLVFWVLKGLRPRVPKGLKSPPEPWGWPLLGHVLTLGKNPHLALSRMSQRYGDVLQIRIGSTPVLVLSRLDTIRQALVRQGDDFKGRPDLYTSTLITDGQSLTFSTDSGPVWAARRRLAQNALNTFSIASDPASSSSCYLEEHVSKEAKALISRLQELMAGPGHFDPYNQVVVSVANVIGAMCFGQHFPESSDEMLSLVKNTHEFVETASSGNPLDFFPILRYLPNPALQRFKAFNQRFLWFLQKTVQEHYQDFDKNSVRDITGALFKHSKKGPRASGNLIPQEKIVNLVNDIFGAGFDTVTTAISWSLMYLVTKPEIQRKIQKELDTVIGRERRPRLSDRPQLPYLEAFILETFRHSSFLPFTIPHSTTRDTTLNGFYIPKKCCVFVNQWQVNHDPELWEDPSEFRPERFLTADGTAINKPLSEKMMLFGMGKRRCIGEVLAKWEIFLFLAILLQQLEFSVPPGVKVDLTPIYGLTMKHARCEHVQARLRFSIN

[5] = target: T2, Nitric oxide synthase 3 (Homo sapiens); test: Inhibition of eNOS in human arteries precontracted with U46619 assessed as inhibition of acteylcholine-induced vasorelaxation at 1 to 100 uM after 50 mins; procedure, shortened: as §2
Cytochrome P450 3A4 [6] = target: T4, Cytochrome P450 3A4 (Homo sapiens, UniProt P08684); test: Inhibition of CYP3A4 using BQ as substrate; assay type: ADME; procedure, shortened: as §3
Rattus norvegicus [7] = test: Analgesic activity in rat SNL model assessed as reversal of thermal hyperalgesia at 60 mg/kg, ip administered as single dose measured at 90 mins; assay type: functional; details: route intraperitoneal
Procedure, shortened: (§4)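 Rat Chung model: L5 and L6 spinal nerves tightly ligated with 4-0 silk distal to the DRG under halothane anaesthesia, animals recovered in individual cages. Single intraperitoneal dose, 10 or 60 mg/kg. Read-out was paw withdrawal latency to radiant heat, expressed as percent reversal of thermal hyperalgesia over time after dosing.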

Rattus norvegicus [8] = test: Analgesic activity in ip dosed rat spinal nerve ligation model assessed as reversal of thermal hyperalgesia measured after 60 to 120 mins; assay type: functional, organism-based; procedure, shortened: as §4
Cytochrome P450 3A4 [9] = target: T4, Cytochrome P450 3A4; test: Inhibition of CYP3A4 using BFC as substrate; assay type: ADME; procedure, shortened: as §3
[10] = target: T2, Nitric oxide synthase 3 (Homo sapiens); test: Inhibition of eNOS in human arteries precontracted with U46619 assessed as inhibition of acteylcholine-induced vasorelaxation at 1 to 100 uM after 50 mins in the presence of 1 mM L-arginine; procedure, shortened: as §2
Cytochrome P450 2C19 = Cytochrome P450 2C19 (Homo sapiens, UniProt P33261); test: Inhibition of CYP2C19 using CEC as substrate; assay type: ADME; procedure, shortened: as §3
Homo sapiens = species: Homo sapiens; test: Antimigraine activity in migraine patients relative to placebo treated control; assay type: functional

T4 sequence (P08684 whole entry): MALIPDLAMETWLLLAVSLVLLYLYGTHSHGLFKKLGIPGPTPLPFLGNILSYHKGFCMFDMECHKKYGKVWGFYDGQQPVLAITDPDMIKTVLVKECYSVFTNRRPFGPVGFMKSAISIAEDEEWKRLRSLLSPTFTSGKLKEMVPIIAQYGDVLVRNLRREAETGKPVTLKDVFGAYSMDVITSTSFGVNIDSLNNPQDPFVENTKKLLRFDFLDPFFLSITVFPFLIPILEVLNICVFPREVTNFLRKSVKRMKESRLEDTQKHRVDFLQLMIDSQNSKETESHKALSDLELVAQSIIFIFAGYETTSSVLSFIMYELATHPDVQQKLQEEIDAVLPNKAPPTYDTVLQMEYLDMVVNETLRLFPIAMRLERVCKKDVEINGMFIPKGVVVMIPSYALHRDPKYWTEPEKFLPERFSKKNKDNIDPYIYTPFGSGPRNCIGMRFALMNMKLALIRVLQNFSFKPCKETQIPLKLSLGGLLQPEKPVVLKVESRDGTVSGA
Sequence of Nitric oxide synthase, inducible (P35228 whole entry): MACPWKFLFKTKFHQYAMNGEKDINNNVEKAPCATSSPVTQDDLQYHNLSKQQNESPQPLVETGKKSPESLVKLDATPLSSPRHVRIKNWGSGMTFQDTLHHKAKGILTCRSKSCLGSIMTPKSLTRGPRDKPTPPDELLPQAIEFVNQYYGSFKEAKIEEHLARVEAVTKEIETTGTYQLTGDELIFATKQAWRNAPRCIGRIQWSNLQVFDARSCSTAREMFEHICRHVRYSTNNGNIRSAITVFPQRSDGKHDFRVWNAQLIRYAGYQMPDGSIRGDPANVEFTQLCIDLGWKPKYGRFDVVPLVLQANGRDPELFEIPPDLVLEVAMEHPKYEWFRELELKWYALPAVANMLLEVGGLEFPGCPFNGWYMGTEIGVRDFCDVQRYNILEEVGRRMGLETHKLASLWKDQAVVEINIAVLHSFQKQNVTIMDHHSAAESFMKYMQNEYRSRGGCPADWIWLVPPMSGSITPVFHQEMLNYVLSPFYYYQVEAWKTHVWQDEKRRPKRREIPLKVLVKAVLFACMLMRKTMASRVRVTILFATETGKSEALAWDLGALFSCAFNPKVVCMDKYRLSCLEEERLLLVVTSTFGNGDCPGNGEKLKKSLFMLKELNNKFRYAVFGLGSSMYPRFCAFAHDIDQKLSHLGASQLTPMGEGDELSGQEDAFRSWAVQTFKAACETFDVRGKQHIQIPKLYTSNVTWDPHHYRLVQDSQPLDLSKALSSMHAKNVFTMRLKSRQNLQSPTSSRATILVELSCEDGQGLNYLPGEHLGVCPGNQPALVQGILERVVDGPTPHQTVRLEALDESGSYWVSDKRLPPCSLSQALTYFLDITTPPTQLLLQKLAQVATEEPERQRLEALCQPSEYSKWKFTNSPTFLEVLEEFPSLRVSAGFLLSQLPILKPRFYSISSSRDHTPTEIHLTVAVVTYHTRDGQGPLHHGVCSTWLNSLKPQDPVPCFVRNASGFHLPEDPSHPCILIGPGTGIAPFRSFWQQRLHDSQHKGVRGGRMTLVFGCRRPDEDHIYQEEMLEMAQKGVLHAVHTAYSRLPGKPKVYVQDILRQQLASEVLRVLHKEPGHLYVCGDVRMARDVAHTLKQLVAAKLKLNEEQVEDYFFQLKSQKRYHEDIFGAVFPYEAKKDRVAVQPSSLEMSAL
Sequence of Nitric oxide sythases; iNOS & nNOS (Homo sapiens) (P29475 whole entry, looked up): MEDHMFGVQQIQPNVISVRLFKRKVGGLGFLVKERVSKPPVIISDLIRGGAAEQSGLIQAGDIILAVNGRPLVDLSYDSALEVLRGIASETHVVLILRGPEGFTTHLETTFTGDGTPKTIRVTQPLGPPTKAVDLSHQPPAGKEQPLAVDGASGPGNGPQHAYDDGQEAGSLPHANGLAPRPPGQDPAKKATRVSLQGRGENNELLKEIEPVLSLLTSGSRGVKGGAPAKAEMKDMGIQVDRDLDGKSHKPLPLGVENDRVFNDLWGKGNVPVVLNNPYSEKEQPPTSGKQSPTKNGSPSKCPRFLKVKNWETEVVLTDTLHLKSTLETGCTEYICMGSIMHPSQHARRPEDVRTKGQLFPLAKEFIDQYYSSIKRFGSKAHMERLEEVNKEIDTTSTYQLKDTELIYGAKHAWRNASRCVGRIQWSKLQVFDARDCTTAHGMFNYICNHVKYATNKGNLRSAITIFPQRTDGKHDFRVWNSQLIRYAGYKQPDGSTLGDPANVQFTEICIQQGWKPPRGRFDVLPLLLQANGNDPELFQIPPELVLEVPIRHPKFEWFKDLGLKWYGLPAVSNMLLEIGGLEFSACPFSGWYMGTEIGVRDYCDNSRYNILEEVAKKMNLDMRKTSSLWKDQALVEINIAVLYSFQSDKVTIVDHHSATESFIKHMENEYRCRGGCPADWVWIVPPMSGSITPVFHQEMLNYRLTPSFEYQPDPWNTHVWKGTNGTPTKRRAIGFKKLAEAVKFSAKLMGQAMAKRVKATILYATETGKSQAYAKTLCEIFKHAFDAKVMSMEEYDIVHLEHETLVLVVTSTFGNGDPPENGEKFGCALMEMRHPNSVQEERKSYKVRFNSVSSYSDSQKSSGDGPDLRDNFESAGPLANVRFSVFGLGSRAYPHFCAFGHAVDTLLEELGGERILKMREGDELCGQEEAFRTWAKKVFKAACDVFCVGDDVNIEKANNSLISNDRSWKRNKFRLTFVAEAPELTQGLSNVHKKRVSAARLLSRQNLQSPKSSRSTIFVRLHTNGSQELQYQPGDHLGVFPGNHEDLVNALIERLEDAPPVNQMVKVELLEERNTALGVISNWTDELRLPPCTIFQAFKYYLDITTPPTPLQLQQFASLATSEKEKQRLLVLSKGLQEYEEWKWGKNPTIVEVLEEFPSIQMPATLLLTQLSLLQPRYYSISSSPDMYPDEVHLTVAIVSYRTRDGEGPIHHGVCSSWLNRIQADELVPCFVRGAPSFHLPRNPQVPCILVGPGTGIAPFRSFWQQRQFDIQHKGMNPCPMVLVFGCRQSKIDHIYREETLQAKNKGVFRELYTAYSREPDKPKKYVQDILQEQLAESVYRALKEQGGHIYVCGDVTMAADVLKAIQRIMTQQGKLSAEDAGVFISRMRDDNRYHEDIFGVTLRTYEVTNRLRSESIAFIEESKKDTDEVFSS
Sequence of Nitric oxide sythases; iNOS & nNOS (Homo sapiens) (P35228 whole entry, looked up): as the sequence (P35228 whole entry) above
Sequence of Nitric oxide synthase 1 (P29475 whole entry): as the sequence (P29475 whole entry, looked up) above
Sequence of Cytochrome P450 2C19 (P33261 whole entry): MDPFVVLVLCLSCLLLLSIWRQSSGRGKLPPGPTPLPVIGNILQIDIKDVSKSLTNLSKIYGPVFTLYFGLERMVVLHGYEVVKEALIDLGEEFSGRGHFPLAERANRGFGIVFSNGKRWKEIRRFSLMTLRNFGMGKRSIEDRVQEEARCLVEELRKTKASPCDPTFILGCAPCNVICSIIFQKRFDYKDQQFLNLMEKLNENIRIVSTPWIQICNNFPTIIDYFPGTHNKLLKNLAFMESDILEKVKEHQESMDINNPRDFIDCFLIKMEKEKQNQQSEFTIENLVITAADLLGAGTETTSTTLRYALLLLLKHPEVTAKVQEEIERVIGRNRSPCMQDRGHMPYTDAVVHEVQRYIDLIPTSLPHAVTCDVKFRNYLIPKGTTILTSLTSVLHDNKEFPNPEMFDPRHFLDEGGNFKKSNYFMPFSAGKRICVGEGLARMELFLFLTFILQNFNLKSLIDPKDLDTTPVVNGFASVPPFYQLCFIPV
Sequence of Cytochrome P450 2D6 (P10635 whole entry): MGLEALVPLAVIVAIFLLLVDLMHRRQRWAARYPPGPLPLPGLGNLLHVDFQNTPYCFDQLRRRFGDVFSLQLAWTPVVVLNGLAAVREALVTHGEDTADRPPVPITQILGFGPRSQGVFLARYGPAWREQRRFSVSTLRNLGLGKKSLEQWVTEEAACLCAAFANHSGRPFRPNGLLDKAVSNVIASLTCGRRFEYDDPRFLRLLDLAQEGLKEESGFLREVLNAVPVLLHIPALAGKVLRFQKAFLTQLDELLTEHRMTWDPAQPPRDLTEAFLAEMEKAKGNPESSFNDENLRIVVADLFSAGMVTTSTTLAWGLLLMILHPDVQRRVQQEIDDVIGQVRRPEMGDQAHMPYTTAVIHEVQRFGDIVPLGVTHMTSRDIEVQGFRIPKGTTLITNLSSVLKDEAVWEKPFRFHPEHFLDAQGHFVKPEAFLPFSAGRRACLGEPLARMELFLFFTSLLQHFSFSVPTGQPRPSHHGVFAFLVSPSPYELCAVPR
Sequence of Cytochrome P450 2C9 (P11712 whole entry): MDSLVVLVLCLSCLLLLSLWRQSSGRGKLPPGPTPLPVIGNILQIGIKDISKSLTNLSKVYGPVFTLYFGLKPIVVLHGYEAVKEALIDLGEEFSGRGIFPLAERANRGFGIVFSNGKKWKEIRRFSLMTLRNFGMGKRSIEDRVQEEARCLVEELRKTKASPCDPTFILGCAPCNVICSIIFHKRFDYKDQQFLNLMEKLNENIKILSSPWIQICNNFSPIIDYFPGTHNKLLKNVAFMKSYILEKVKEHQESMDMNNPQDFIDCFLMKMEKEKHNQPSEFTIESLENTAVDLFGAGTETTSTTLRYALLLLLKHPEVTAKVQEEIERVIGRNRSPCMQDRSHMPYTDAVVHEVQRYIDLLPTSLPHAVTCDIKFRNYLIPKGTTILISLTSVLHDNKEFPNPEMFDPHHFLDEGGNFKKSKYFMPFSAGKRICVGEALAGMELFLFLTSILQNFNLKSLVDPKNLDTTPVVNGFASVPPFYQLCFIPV

| Compound | Ratio IC50 [1] | IC50 (Nitric oxide synthase 3) [µM] | IC50 [2] [µM] | IC50 (Nitric oxide synthase 1) [µM] | other results |
| --- | --- | --- | --- | --- | --- |
| N=C(Nc1ccc2c(C3CN4CCC3CC4)c[nH]c2c1)c1cccs1 (single isomer, unassigned; enantiomer 1) [listing 1 of 2 here] | 98 |  |  |  |  |
| N=C(Nc1ccc(CCNCc2cccc(Cl)c2)cc1)c1cccs1 |  |  |  |  | Activity (Gerbillinae): 44% |
| N=C(Nc1ccc2c(C3CN4CCC3CC4)c[nH]c2c1)c1cccs1 (racemic) [listing 1 of 2 here] |  | 33.3 | 18.4 | 1.23 |  |
| COC(=O)[C@@H](N)CCCNC(=N)N[N+](=O)[O-] | 1.2 | 0.68 | 0.83 | 0.69 | inhibition [3]: inactive; inhibition [4]: Dose-dependent effect |
| CN1CC=C(c2c[nH]c3cc(NC(=N)c4cccs4)ccc23)CC1.Cl.Cl | 15 | 26.5 | 12.3 | 0.8 | IC50 (Cytochrome P450 2D6): 63.2 µM; IC50 (Cytochrome P450 2C9; read-out: IC50): 72.7 µM; IC50 (Cytochrome P450 1A2; read-out: IC50): > 100 µM; inhibition [5]: inactive; IC50 (Cytochrome P450 3A4 [6]): > 100 µM; Activity (Rattus norvegicus [7]): 67%; Activity (Rattus norvegicus [8]): Dose-dependent effect; IC50 (Cytochrome P450 3A4 [9]): 74.8 µM; inhibition [10]: inactive; IC50 (Cytochrome P450 2C19): 40.1 µM |
| N=C(Nc1ccc2c(C3CN4CCC3CC4)c[nH]c2c1)c1cccs1 (single isomer, unassigned; enantiomer 2) | 309 |  |  |  |  |
| N=C(Nc1ccc2c(C3CN4CCC3CC4)c[nH]c2c1)c1cccs1 (single isomer, unassigned; enantiomer 1) [listing 2 of 2 here] |  | 23.3 | 52.1 | 0.53 |  |
| O=[N+]([O-])c1cccc2cn[nH]c12 [7-NITROINDAZOLE] |  |  |  |  | Activity (Gerbillinae): 22% |
| CN1CCC(c2c[nH]c3cc(NC(=N)c4cccs4)ccc23)C1 (stereo unspecified) | 13 |  | 2.6 |  |  |
| Cl.Cl.N=C(Nc1ccc2c(C3CN4CCC3CC4)c[nH]c2c1)c1cccs1 (single isomer, unassigned; enantiomer 2) |  | 40.6 | 139 | 0.45 | IC50 (Cytochrome P450 2D6): > 100 µM; IC50 (Cytochrome P450 2C9): Not Active; IC50 (Cytochrome P450 1A2): Not Active; IC50 (Cytochrome P450 3A4 [6]): > 100 µM; IC50 (Cytochrome P450 3A4 [9]): 100 µM; IC50 (Cytochrome P450 2C19): 49.6 µM |
| CN1CCC(c2c[nH]c3cc(NC(=N)c4cccs4)ccc23)CC1 | 78 | 10.7 |  | 0.12 |  |
| CNC(=N)NCCC[C@H](N)C(=O)O.Cl.Cl |  |  |  |  | Activity (Homo sapiens): 67% |
| N=C(Nc1ccc2c(C3CN4CCC3CC4)c[nH]c2c1)c1cccs1 (racemic) [listing 2 of 2 here] | 15 |  |  |  |  |
| FC(F)(F)c1ccccc1-n1ccnc1 |  |  |  |  | Activity (Gerbillinae): 8% |
| N=C(Nc1ccc2c(C3=CN4CCC3CC4)c[nH]c2c1)c1cccs1 | 6 |  | 8.4 | 1.5 |  |
| CN1CCC[C@@H]1CCn1ccc2ccc(/N=C(\N)c3cccs3)cc21 | 225 |  |  |  |  |
